# From PubChem
# M1 agonist = M1 muscarinic receptor agonists, primary screen, CHO-M1 cells, Fluo-4 calcium, agonist mode. 64,000 tested, 3% active. AID 626, 2007. Muscarinic acetylcholine receptor M1. Fluo-4 calcium fluorescence; hits give high values. B-score at 10 µM;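 active = fluorescence rise, raw or as B-score row- and column-corrected plate score, outside the 99.7% band of its plate's samples, either direction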
# BAP1 inh = inhibitors of BAP1 deubiquitinase, primary screen, biochemical, Ub-AMC fluorescence, kinetic | 72,000 tested, 0.48% active | Ubiquitin carboxyl-terminal hydrolase BAP1 (Homo sapiens), Q92560 | calls only at 20 µM | recombinant BAP1, Ub-AMC hydrolysis fluorescence kinetic; hits give low values;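 active = activity remaining at or below 50% of control, provided the compound also passes the data quality filters; inactive = the rest, including low values that fail the filters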;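 note: 100% = DMSO wells rate and 0% = substrate alone blank rate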
# Her2 expr inh = inhibitors of Her2 protein expression, primary screen, SKBR-3 cells, AlphaScreen, 66K library; Receptor tyrosine-protein kinase erbB-2 (Homo sapiens), P04626; SKBR-3 HER2 protein level, 18-24 h; hits give low values; HER2 level % of control, % at 10 µM; 65,000 tested, 0.69% active; AID 645, 2007;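 active = HER2 level under 5% of the carrier-only control; inconclusive = no clear call, values can overlap the other calls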;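 note: 100% = DMSO carrier and 0% = 500 nM PU-H71 HSP90 inhibitor; lower value means stronger loss of Her2 protein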
# M1 antagonist = antagonists of rat M1 muscarinic receptor | CHO-M1 cells, Fluo-4 calcium, ACh EC80 antagonist mode; hits give low values | 64,000 tested, 3.4% active | B-score at 10 µM;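 active = calcium fluorescence response, raw or row-and-column corrected B-score, differing from the plate sample mean either way at a set confidence level, mostly lower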
# Target sequence (P08482 whole entry, looked up): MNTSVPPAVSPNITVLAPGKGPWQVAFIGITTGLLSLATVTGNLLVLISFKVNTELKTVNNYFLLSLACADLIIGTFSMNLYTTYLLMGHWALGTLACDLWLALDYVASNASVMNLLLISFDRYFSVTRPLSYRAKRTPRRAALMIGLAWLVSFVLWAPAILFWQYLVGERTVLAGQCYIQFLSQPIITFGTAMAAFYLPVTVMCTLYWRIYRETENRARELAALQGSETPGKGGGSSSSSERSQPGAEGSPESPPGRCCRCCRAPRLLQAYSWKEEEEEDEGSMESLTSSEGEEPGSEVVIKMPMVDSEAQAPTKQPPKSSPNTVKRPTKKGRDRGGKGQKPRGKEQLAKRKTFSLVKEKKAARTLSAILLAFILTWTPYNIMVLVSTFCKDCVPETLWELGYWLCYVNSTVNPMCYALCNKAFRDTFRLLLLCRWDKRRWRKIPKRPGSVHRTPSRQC
# JNK3 blocker = JNK3 kinase activity inhibitors, primary screen, biochemical, human, purified enzyme; Mitogen-activated protein kinase 10 (Homo sapiens), P53779; inhibition, % at 8 µM; HTS; 60,000 tested, 0.61% active; AID 746, 2007; in the data active = inhibition above about 17%;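 note: 0% = DMSO and 100% = reference inhibitor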
# HEK293 NFkB inh = inhibitors of PMA/ionomycin-induced NF-kB reporter, primary screen, antigen receptor NF-kB inhibitor project, cell-based, HEK-293 luciferase reporter, luminescence | inhibition, % at 3 µM | HEK-293 NF-kB luciferase reporter | 62,000 tested, 0.21% active;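 active = inhibition above the mean of all tested compounds plus 3 SD, cut at about 40% in these data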;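 note: 0% = stimulated DMSO wells and 100% = 10 µM reference inhibitor 5653914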
#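 Material: HEK-293 cells with stable firefly luciferase reporter driven by four HIV NF-kB elements / Also added: PMA plus ionomycin mix as NF-kB-activating stimulus / Compound dosing: 3 µM once, 0.30% DMSO / Times: 1 h pretreatment, 16 h stimulation, 37 °C / Signal: luminescence / Evaluation: per-plate % inhibition versus controls / Benchmarks: DMSO and 10 µM reference inhibitor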
# M1 agonist conf = rat M1 muscarinic receptor agonists, confirmation, CHO-M1 cells, Fluo-4 calcium, duplicate retest; fluorescence change (max-min) at 10 µM; 1,700 tested, 19% active; AID 1488, 2009; Fluo-4 calcium fluorescence, agonist mode; actives lie on both sides; shares compounds with M1 agonist;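 active = fluorescence change differs from the solvent-only DMSO control mean at a set confidence level in both duplicate runs; inconclusive = differs from solvent-only control mean in just one of two runs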;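 note: an EC20 dose of acetylcholine follows compound addition during the same imaging run; raw fluorescence intensity difference in instrument units with no normalization to controls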
# M4 ag counter = agonist activity at rat M4 receptor, confirmation, counter-screen for M1 allosteric modulator project, cell-based, agonist mode. 1,700 tested, 9% active. shares compounds with M1 agonist. fluorescence change (max-min) at 10 µM. AID 1741, 2009. CHO M4/Gqi5 cells, Fluo-4 calcium fluorescence; actives lie on both sides;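 active = fluorescence change differing from the plate's solvent-only control wells at 99.7% confidence in both duplicates, whether higher or lower; inconclusive = differs from solvent controls in only one of two duplicates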
# * = called active by the depositor; i = inactive; u = inconclusive; x = no result shown. The list is not random: actives were taken first. Their share in the collection is about 6.6%.
SMILES,M1 agonist,BAP1 inh,Her2 expr inh,M1 antagonist,JNK3 blocker,HEK293 NFkB inh,M1 agonist conf,M4 ag counter
CCOC(=O)N1CCN(S(=O)(=O)c2ccc(C)cc2)C1c1ccccc1 (configuration not stated),3.18*,x,195.9,-0.458,x,1.1,-6.52,-14.4
Cn1c(=O)c2c3c(sc2n2c(SCC(=O)c4ccc(Cl)cc4)nnc12)COC(C)(C)C3,0.0282,i,87.7,-0.237,-2.3,x,x,x
COC(=O)C1=C(C)N=c2s/c(=C/c3ccoc3)c(=O)n2C1c1ccccc1 (configuration not stated),0.16,i,97.2,-0.117,x,12.0,x,x
O=C1CCCc2c1[nH]c1ccccc21,-0.195,i,96.8,1.31,3.1,-2.9,x,x
COC(=O)C1=C(C)NC(=O)NC1c1cc(Br)c(O)c(OC)c1 (configuration not stated),x,i,x,x,x,x,x,x
CC1(C)COC(c2ccccc2)=N1,x,i,x,x,x,x,x,x
COc1ccc(-c2noc(CCC(=O)NCCN3CCN(c4ccccc4F)CC3)n2)cc1,5.02*,i,100.3,-1.62,x,13.6,-14.3,-62.4
CC1=C(C(=O)OC2CCCC(C)C2)C(c2cccc(F)c2)NC(=O)N1 (configuration not stated),x,i,x,x,x,x,x,x
CCN=C(NCC)SC1CC(=O)N(c2cccc(OCC)c2)C1=O (configuration not stated),13.9*,i,67.1,-2.6*,8.6,12.2,-3.61,-22.4
O=c1c(-c2ccccc2)[n+]([O-])c2ccccc2n1O,9.29*,i,81.0,-0.165,6.0,6.8,42.4,5.09
O=C(COc1ccccc1)Nc1ccccc1C(=O)NCc1ccco1,6.67*,i,87.3,-0.428,-1.1,11.3,u,-42.1
CC(C)OCCCNc1ncnc2c1[nH]c1ccccc12,3.23*,x,71.6,-4.26*,1.2,13.6,1.92,u
O=C(Cn1nnc(-c2ccc(F)cc2)n1)Nc1ccc2c(c1)OCO2,x,i,x,x,x,x,x,x
C=CCn1c(SCC(=O)NCCN2CCOCC2)nc2sc3c(c2c1=O)CCC3,x,i,x,x,x,x,x,x
CC(NC(=O)OCc1ccccc1)C(=O)N1CC(O)CC1C(=O)O (configuration not stated),0.0111,i,79.7,0.0686,-4.9,4.4,x,x
COc1ccc(C=Nc2c(C)n(-c3ccccc3)c(=O)n2C)cc1,x,i,x,x,x,x,x,x
NS(=O)(=O)c1ccc(CCNc2ncnc3sccc23)cc1,3.07*,i,104.1,0.468,-5.6,28.9,0.133,-15.3
CC1(C)CC(=O)C=C(NCCc2ccc(S(N)(=O)=O)cc2)C1,-0.384,i,105.2,0.27,4.1,13.8,x,x
CN(C)S(=O)(=O)N1CCc2ccccc21,-0.0918,i,105.3,0.202,4.6,11.8,x,x
Cc1nc2cc(N=Cc3cc([N+](=O)[O-])ccc3O)ccc2n1Cc1ccccc1,x,i,x,x,x,x,x,x
O=C1N(CCCCN2C(=O)C3(OCCO3)c3ccccc32)c2ccccc2C12OCCO2,3.09*,i,70.1,0.681,-6.5,10.8,-0.347,-7.57
NS(=O)(=O)c1ccc(NC(=O)c2cc(Cl)ccc2[N+](=O)[O-])cc1,x,i,x,x,x,x,x,x
CCCCn1nc(NC(=O)c2cccs2)c2cc3cc(OC)ccc3nc21,6.36*,x,40.2,0.393,-5.1,8.3,-23.9,-24.5
O=C(Nc1ccc(NC(=O)c2ccco2)c(Cl)c1)c1ccc(Cl)c([N+](=O)[O-])c1,x,i,x,x,x,x,x,x
O=C1CSC(c2cccc([N+](=O)[O-])c2)N1c1ccc(Cl)cn1 (configuration not stated),x,i,x,x,x,x,x,x
